Results reported in ChEMBL document CHEMBL1153427, “1-Sulfonyl-4-acylpiperazines as selective cannabinoid-1 receptor (CB1R) inverse agonists for the treatment of obesity” (J Med Chem, 2009).

Tests used:
[1] = target: T1, Cannabinoid receptor 1 (Homo sapiens, UniProt P21554); assay: Displacement of [3H]CP-55940 from human recombinant CB1R expressed in CHO cells; assay type: cell-based
In short: (§1)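 Radioligand competition used 0.5 nM [³H]CP55940 with recombinant human CB1R-CHO or CB2R-CHO membranes. Bound and free ligand were separated by filtration, and IC₅₀ came from nonlinear curve fitting.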

[2] = target: Cannabinoid receptor 2 (Homo sapiens, UniProt P34972); assay: Displacement of [3H]CP-55940 from human recombinant CB2R expressed in CHO cells; assay type: cell-based; in short: as §1
[3] = target: T1, Cannabinoid receptor 1; assay: Inverse agonist activity at human recombinant CB1R expressed in CHO cells assessed as increase in forskolin-stimulated cAMP level; assay type: functional, cell-based
In short: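 Recombinant CB1R-CHO cells were incubated with test compound across a range of concentrations, plus forskolin and the phosphodiesterase inhibitor IBMX. Buffer was Earle's balanced salt solution with 5 mM MgCl₂, 10 mM HEPES pH 7.3 and 1 mg/mL BSA, for 30 min at room temperature, with cAMP read out.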

T1 sequence (P21554 whole entry): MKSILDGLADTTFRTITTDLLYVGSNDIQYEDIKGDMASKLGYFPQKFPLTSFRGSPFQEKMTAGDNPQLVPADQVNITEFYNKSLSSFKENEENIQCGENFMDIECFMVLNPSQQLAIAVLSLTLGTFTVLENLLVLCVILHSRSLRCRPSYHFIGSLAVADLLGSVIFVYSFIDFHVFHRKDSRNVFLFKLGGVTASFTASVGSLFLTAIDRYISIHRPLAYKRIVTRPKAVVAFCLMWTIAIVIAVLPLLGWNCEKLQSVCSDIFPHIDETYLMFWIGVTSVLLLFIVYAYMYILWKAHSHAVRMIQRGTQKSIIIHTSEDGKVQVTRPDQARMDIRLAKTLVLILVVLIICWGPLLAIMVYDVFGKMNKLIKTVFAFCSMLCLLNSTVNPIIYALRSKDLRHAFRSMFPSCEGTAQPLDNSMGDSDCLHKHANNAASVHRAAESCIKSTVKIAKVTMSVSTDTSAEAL
Chain of Cannabinoid receptor 2 (P34972 whole entry): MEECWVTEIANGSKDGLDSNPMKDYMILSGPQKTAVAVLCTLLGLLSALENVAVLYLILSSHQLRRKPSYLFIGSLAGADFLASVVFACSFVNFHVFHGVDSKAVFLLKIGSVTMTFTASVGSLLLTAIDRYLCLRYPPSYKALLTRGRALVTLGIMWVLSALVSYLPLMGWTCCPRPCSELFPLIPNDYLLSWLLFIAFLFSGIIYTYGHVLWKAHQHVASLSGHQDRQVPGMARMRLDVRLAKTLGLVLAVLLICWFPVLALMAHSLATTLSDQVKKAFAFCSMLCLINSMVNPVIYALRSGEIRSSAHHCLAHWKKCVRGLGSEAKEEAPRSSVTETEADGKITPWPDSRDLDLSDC

SMILES | IC50 [1] [nM] | IC50 [2] [nM] | EC50 [3] [nM]
COc1cc(C(F)(F)F)cc(S(=O)(=O)N2CCN(C(=O)[C@@H]3C[C@H]3c3ccc(C(F)(F)F)cc3)CC2)c1 | 0.5 |  | 
O=C([C@@H]1C[C@H]1c1ccc(C(F)(F)F)cc1)N1CCN(S(=O)(=O)c2cc(-c3n[nH]c(=O)o3)cc(C(F)(F)F)c2)CC1 | 100 | > 10000 | 
Cc1nnc(-c2cc(C(F)(F)F)cc(S(=O)(=O)N3CCN(C(=O)[C@@H]4C[C@H]4c4ccc(C(F)(F)F)cc4)CC3)c2)[nH]1 | 10 | > 10000 | 
O=C([C@@H]1C[C@H]1c1ccc(C(F)(F)F)cc1)N1CCN(S(=O)(=O)c2cc(-c3n[nH]c(=O)[nH]3)cc(C(F)(F)F)c2)CC1 | 400 | > 10000 | 
N#Cc1ccc(CC(=O)N2CCN(S(=O)(=O)c3cc(Cl)cc(Cl)c3)CC2)cc1 |  |  | 0.5
COC(=O)c1cc(C(F)(F)F)cc(S(=O)(=O)N2CCN(C(=O)Cc3ccc(C(F)(F)F)cc3)CC2)c1 | 5 | > 10000 | 1
O=C(C1CCCCC1)N1CCN(S(=O)(=O)c2cc(C(F)(F)F)cc(C(F)(F)F)c2)CC1 |  | > 10000 | 1
O=C(C1CC1)N1CCN(S(=O)(=O)c2cc(Cl)c(Cl)cc2Cl)CC1 | 9700 |  | 1500
O=C(c1ccccc1)N1CCN(S(=O)(=O)c2cc(C(F)(F)F)cc(C(F)(F)F)c2)CC1 | > 10000 |  | > 10000
CC(C)Oc1cc(C(F)(F)F)cc(S(=O)(=O)N2CCN(C(=O)[C@@H]3C[C@H]3c3ccc(C(F)(F)F)cc3)CC2)c1 | 0.3 |  | 
O=C(Cc1ccc(C(F)(F)F)cc1)N1CC(NS(=O)(=O)c2cc(C(F)(F)F)cc(C(F)(F)F)c2)C1 | > 10000 |  | > 10000
O=C(C1CCCCC1)N1CCN(S(=O)(=O)c2cccc(-c3ccccc3)c2)CC1 | 200 | > 10000 | 6
O=C([C@@H]1C[C@H]1c1ccc(C(F)(F)F)cc1)N1CCN(S(=O)(=O)c2cc(-n3ccnn3)cc(C(F)(F)F)c2)CC1 | 50 | > 10000 | 
O=C(C1CC1)N1CCN(S(=O)(=O)c2c(Cl)cc(Cl)cc2Cl)CC1 | 9700 |  | 1500
O=C(C1CCCCC1)N1C2CC1CN(S(=O)(=O)c1cccc3ccccc13)C2 | > 10000 |  | 900
O=C(Cc1ccc(C(F)(F)F)cc1)N1CCN(S(=O)(=O)c2cc(Cl)cc(Cl)c2)CC1 | 16 |  | 0.5
O=C(C1CCCCC1)N1CCN(S(=O)(=O)c2cccc3ccccc23)CC1c1ccccc1 (configuration not stated) | 9000 |  | 600
O=C([C@@H]1C[C@H]1c1ccc(C(F)(F)F)cc1)N1CCN(S(=O)(=O)c2cc(-n3cccn3)cc(C(F)(F)F)c2)CC1 | 0.7 | > 10000 | 
Nc1nnc(-c2cc(C(F)(F)F)cc(S(=O)(=O)N3CCN(C(=O)[C@@H]4C[C@H]4c4ccc(C(F)(F)F)cc4)CC3)c2)o1 | 400 | > 10000 | 

SMILES | IC50 [1] [nM] | IC50 [2] [nM] | EC50 [3] [nM]
O=C(Cc1ccc(C(F)(F)F)cc1)NC1CN(S(=O)(=O)c2cc(C(F)(F)F)cc(C(F)(F)F)c2)C1 | > 10000 |  | > 10000
CC(C(=O)N1CCN(S(=O)(=O)c2cc(Cl)cc(Cl)c2)CC1)c1ccc(C(F)(F)F)cc1 (stereo in doubt; 20a) | 20 |  | 1.5
O=C(C1CC1)N1CCN(S(=O)(=O)c2c(Cl)cccc2Cl)CC1 | 9700 |  | 1500
CN(C)C(=O)Oc1cc(C(F)(F)F)cc(S(=O)(=O)N2CCN(C(=O)[C@@H]3C[C@H]3c3ccc(C(F)(F)F)cc3)CC2)c1 | 2 |  | 
O=C([C@@H]1C[C@H]1c1ccc(C(F)(F)F)cc1)N1CCN(S(=O)(=O)c2cc(-n3cncn3)cc(C(F)(F)F)c2)CC1 | 7 | > 10000 | 
CC(C(=O)N1CCN(S(=O)(=O)c2cc(Cl)cc(Cl)c2)CC1)c1ccc(C(F)(F)F)cc1 (stereo in doubt; 20b) | 400 |  | 11
O=C([C@@H]1C[C@H]1c1ccc(C(F)(F)F)cc1)N1CCN(S(=O)(=O)c2cc(-c3c[nH]nn3)cc(C(F)(F)F)c2)CC1 | 3 | > 10000 | 
O=C(C1CCCCC1)N1C2CCC1CN(S(=O)(=O)c1cccc3ccccc13)C2 | 3100 |  | 300
O=C([C@@H]1C[C@H]1c1ccc(C(F)(F)F)cc1)N1CCN(S(=O)(=O)c2cc(-c3ncon3)cc(C(F)(F)F)c2)CC1 | 0.3 | > 10000 | 
O=C(C1CC1)N1CCN(S(=O)(=O)c2ccc(Cl)cc2)CC1 | 3500 |  | > 10000
C[C@@H]1CN(S(=O)(=O)c2cccc3ccccc23)C[C@H](C)N1C(=O)C1CCCCC1 | 2800 |  | 8
CC(C)(O)c1cc(C(F)(F)F)cc(S(=O)(=O)N2CCN(C(=O)[C@@H]3C[C@H]3c3ccc(C(F)(F)F)cc3)CC2)c1 | 8 | > 10000 | 
CC(C(=O)N1CCN(S(=O)(=O)c2cc(Cl)cc(Cl)c2)CC1)c1ccccc1 (racemic) | 220 |  | 0.3
O=C(C1CC1)N1CCN(S(=O)(=O)c2cc(Cl)ccc2Cl)CC1 | 6400 |  | 90
O=C([C@@H]1C[C@H]1c1ccc(C(F)(F)F)cc1)N1CCN(S(=O)(=O)c2cc(O)cc(C(F)(F)F)c2)CC1 | 6 |  | 
O=C(Cc1cccc(C(F)(F)F)c1)N1CCN(S(=O)(=O)c2cc(Cl)cc(Cl)c2)CC1 | 150 |  | 4.6
O=C([C@@H]1C[C@H]1c1ccc(C(F)(F)F)cc1)N1CCN(S(=O)(=O)c2cc(-c3cn[nH]c3)cc(C(F)(F)F)c2)CC1 | 9 | > 10000 | 
O=C(C1CC1)N1CCN(S(=O)(=O)c2cc(Cl)cc(Cl)c2)CC1 | 780 |  | 5
CCOC(=O)Oc1cc(C(F)(F)F)cc(S(=O)(=O)N2CCN(C(=O)[C@@H]3C[C@H]3c3ccc(C(F)(F)F)cc3)CC2)c1 | 8 |  | 

SMILES | IC50 [1] [nM] | IC50 [2] [nM] | EC50 [3] [nM]
O=C(C1CCCCC1)N1CCN(S(=O)(=O)c2cccc(C(F)(F)F)c2)CC1 | 4200 |  | > 10000
CC(C)(C(=O)N1CCN(S(=O)(=O)c2cc(Cl)cc(Cl)c2)CC1)c1ccccc1 | 230 |  | 2.8
O=C(Cc1ccccn1)N1CCN(S(=O)(=O)c2cc(Cl)cc(Cl)c2)CC1 | 3000 |  | 40
CC1(C)CN(S(=O)(=O)c2cccc3ccccc23)CCN1C(=O)C1CCCCC1 | 700 |  | 0.6
Cc1[nH]ncc1-c1cc(C(F)(F)F)cc(S(=O)(=O)N2CCN(C(=O)[C@@H]3C[C@H]3c3ccc(C(F)(F)F)cc3)CC2)c1 | 20 | > 10000 | 
CC(C)(C)C(=O)Oc1cc(C(F)(F)F)cc(S(=O)(=O)N2CCN(C(=O)[C@@H]3C[C@H]3c3ccc(C(F)(F)F)cc3)CC2)c1 | 8 |  | 
O=C1CSC(c2cc(C(F)(F)F)cc(S(=O)(=O)N3CCN(C(=O)[C@@H]4C[C@H]4c4ccc(C(F)(F)F)cc4)CC3)c2)=N1 | 10 | > 10000 | 
O=C([C@@H]1C[C@H]1c1ccc(C(F)(F)F)cc1)N1CCN(S(=O)(=O)c2cc(-c3noc(=O)[nH]3)cc(C(F)(F)F)c2)CC1 | 200 | > 10000 | 
O=C(Cc1ccccc1)N1CCN(S(=O)(=O)c2cc(Cl)cc(Cl)c2)CC1 | 800 |  | 2
O=C([C@@H]1C[C@H]1c1ccc(C(F)(F)F)cc1)N1CCN(S(=O)(=O)c2cc(C(F)(F)F)cc(C(F)(F)CO)c2)CC1 | 5 | > 10000 | 
O=C(Cc1ccccc1C(F)(F)F)N1CCN(S(=O)(=O)c2cc(Cl)cc(Cl)c2)CC1 | 470 |  | 2.2
CC1CN(C(=O)C2CCCCC2)CCN1S(=O)(=O)c1cccc2ccccc12 (configuration not stated) | 4700 |  | 180
O=C([C@@H]1C[C@H]1c1ccc(C(F)(F)F)cc1)N1CCN(S(=O)(=O)c2cc(-n3nccn3)cc(C(F)(F)F)c2)CC1 | 0.6 | > 10000 | 
O=C(C1CCCCC1)N1CCN(S(=O)(=O)c2cccc3ccccc23)CC1C(F)(F)F (configuration not stated) | 290 |  | 2.5
O=C(CCc1ccc(C(F)(F)F)cc1)N1CCN(S(=O)(=O)c2cc(Cl)cc(Cl)c2)CC1 | 26 |  | 0.5
O=C(C1CCCCC1)N1CCN(S(=O)(=O)c2cc(Cl)cc(Cl)c2)CC1 |  | > 10000 | 0.5
O=C(Cc1ccc(C(F)(F)F)cc1)N1CCN(S(=O)(=O)c2cc(C(F)(F)F)cc(C(F)(F)F)c2)C1 | > 10000 |  | > 10000
CC1CN(S(=O)(=O)c2cccc3ccccc23)CCN1C(=O)C1CCCCC1 (configuration not stated) | 310 |  | 7
